Source: ChEMBL document CHEMBL1148429, “Penicillin-derived inhibitors that simultaneously target both metallo- and serine-beta-lactamases” (Bioorg Med Chem Lett, 2004)
≈ marks a conversion by molar mass, not a printed value.

Legend:
Beta-lactamase L1 = Beta-lactamase L1 (Stenotrophomonas maltophilia, UniProt P52700); experiment: Beta-Lactamase Inhibition of metallo-beta-lactamase representative class B (L1) enzyme
Outline: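 For the metallo enzyme, inhibitor and enzyme were preincubated for 4 min. Concentrated nitrocefin was then added to give the final assay volume, and IC50 was determined.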

Staphylococcus aureus [1] = experiment: Antibacterial activity was determined against the Staphylococcus aureus ATCC 29213 in presence of Piperacillin; type: functional
Outline: (§1)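 MIC of piperacillin against β-lactamase-producing strains, with the piperacillin concentration varied and the inhibitor held constant at […].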

[2] = target: Beta-lactamase TEM (Escherichia coli) (UniProt P62593); experiment: Beta-Lactamase inhibitory activity against representative class A (TEM-1) serine enzyme from Escherichia coli ATCC 35218 in presence of Piperacillin; outline: as §1
Sequence of Beta-lactamase TEM (Escherichia coli) (P62593 whole entry): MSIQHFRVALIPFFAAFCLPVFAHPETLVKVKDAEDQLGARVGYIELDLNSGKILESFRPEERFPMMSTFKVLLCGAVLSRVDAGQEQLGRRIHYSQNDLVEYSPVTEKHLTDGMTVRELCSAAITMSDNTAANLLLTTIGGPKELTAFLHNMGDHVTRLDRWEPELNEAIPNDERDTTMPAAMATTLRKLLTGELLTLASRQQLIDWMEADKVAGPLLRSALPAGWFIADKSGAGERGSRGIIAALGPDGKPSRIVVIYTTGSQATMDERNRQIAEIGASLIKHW

[3] = target: T1, Metallo-beta-lactamase type 2 (Bacillus cereus, UniProt P14488); experiment: Inhibition of class B (BCII) metallo-beta-lactamase representative enzyme
T1 sequence (P14488 whole entry): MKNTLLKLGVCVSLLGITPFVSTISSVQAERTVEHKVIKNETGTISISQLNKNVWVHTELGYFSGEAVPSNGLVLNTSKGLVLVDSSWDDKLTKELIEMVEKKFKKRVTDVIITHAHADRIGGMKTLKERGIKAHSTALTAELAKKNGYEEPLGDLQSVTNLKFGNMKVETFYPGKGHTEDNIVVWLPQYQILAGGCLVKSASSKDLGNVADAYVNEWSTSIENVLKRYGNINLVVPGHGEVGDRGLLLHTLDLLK
Outline: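 BCII metallo-β-lactamase assay: inhibitor and enzyme incubated together for 4 min in 970 µL, then concentrated nitrocefin added to 1 mL final volume. IC50 determined from nitrocefin hydrolysis.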

[4] = target: Beta-lactamase (Escherichia coli K-12) (UniProt P00811)
Sequence of Beta-lactamase (Escherichia coli K-12) (P00811 whole entry): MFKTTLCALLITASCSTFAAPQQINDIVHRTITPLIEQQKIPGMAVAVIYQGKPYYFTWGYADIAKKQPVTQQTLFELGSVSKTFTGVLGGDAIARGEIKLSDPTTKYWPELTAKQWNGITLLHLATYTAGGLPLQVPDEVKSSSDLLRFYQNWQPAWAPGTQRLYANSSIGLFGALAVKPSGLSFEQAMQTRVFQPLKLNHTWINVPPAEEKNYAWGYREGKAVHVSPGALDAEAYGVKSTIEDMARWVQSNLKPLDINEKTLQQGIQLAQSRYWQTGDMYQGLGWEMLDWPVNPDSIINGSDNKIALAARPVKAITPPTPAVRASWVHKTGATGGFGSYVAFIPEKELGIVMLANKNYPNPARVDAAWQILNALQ

Pseudomonas aeruginosa [5] = experiment: Synergistic activity against VIM-1 beta lactamase produced by Pseudomonas aeruginosa in presence of Piperacillin and Tazobactam; R = Resistant
Pseudomonas aeruginosa [6] = experiment: Synergistic activity against SPM-1 beta lactamase produced by Pseudomonas aeruginosa in presence of Piperacillin and Tazobactam; R = Resistant
Pseudomonas aeruginosa [7] = experiment: Synergistic activity against VIM-7 beta lactamase produced by Pseudomonas aeruginosa in presence of Piperacillin and Tazobactam; R = Resistant
Beta-lactamase TEM = Beta-lactamase TEM (Escherichia coli, UniProt P62593); experiment: Beta-Lactamase inhibitory activity against representative class A (TEM-1) serine enzyme
Sequence of Beta-lactamase TEM (P62593 whole entry): as the sequence (P62593 whole entry) above
Outline: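 Serine β-lactamase assay: inhibitor preincubated with enzyme for 4 min in 100 µL, then an aliquot transferred into dilute nitrocefin substrate (1 mL final). IC50 is expressed as the inhibitor concentration in the 100 µL incubation, from multiple experiments.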

Escherichia coli = experiment: Synergic activity against IMP-1 beta lactamase produced by Escherichia coli in presence of Piperacillin and Tazobactam; S = susceptible; type: functional
Outline: (§2)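 Synergy with piperacillin against metallo-β-lactamase-producing strains (IMP-1; SPM-1, VIM-1 or VIM-7 carriers). The initial screen used […] at a 1:1 antibiotic:inhibitor ratio. Inhibitor was tested with tazobactam or DVR-II-183 added as a serine β-lactamase inhibitor, or without one.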

[8] = Synergistic activity of compound was determined against […]; type: functional, plasmodium aeruginosa; settings: Pseudomonas aeruginosa; outline: as §2
[9] = Synergic activity of compound was determined against IMP-1 beta lactamase produced by Escherichia coli; type: functional; outline: as §2
[10] = target: Beta-lactamase TEM (Escherichia coli) (UniProt P62593); experiment: Beta-Lactamase inhibitory activity against represent active class A (TEM-1) serine enzyme from Escherichia coli ATCC 35218
Staphylococcus aureus [11] = experiment: Antibacterial activity was determined against the Staphylococcus aureus ATCC 29213; type: functional
[12] = Synergistic activity of compound was determined against VIM-7 beta lactamase produced by Pseudomonas aeruginosa
[13] = Synergistic activity of compound was determined against SPM-1 beta lactamase produced by Pseudomonas aeruginosa
Pseudomonas aeruginosa [14] = experiment: Synergistic activity against VIM-1 beta lactamase produced by Pseudomonas aeruginosa in presence of Piperacillin; R = Resistant
[15] = Synergistic activity against VIM-7 beta lactamase produced by Escherichia coli in presence of Piperacillin; type: functional, plasmodium aeruginosa; settings: Pseudomonas aeruginosa
[16] = Synergistic activity against SPM-1 beta lactamase produced by Pseudomonas aeruginosa in presence of Piperacillin
Pseudomonas aeruginosa [17] = experiment: Synergistic activity against VIM-7 beta lactamase produced by Pseudomonas aeruginosa in presence of Piperacillin; R = Resistant
[18] = Synergistic activity against VIM-1 beta lactamase produced by Pseudomonas aeruginosa in presence of Piperacillin
[19] = Synergic activity against IMP-1 beta lactamase produced by Escherichia coli was determined in presence of Piperacillin; type: functional

Sequence of Beta-lactamase L1 (P52700 whole entry): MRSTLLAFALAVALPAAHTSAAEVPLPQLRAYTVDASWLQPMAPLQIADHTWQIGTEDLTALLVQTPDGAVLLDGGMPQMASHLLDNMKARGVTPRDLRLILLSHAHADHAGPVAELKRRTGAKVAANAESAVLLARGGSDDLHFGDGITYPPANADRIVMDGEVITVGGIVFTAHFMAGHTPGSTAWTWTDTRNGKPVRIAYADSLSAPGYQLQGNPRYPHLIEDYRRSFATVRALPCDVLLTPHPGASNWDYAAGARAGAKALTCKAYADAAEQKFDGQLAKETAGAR

Row | Compound | IC50 (Beta-lactamase L1) [µM] | MIC (Staphylococcus aureus [1]) [µg/mL] | MIC [2] [µg/mL] | IC50 [3] [µM] | MIC [4] [µg/mL] | further results
1 | CC1(C)[C@H](C(=O)O)N2C(=O)[C@H](CO)[C@H]2S1(=O)=O | > 200 | 2 | 8 | > 200 | 0.25 (≈ 0.95 µM) | 
2 | CC1(C)S[C@@H]2[C@H](CS)C(=O)N2[C@H]1C(=O)O | 32.1 | 2 | > 128 | 2.9 | 2 (≈ 8.09 µM) | Activity (Pseudomonas aeruginosa [5]): Resistant; Activity (Pseudomonas aeruginosa [6]): Resistant; Activity (Pseudomonas aeruginosa [7]): Resistant; IC50 (Beta-lactamase TEM): 601 µM; Activity (Escherichia coli): Susceptible
3 | CCN1CCN(C(=O)N[C@@H](C(=O)N[C@@H]2C(=O)N3[C@@H]2SC(C)(C)[C@@H]3C(=O)O)c2ccccc2)C(=O)C1=O [PIPERACILLIN] |  |  |  |  |  | MIC [8]: > 128 µg/mL; MIC [9]: > 128 µg/mL; MIC [10]: > 128 µg/mL; MIC (Staphylococcus aureus [11]): 8 µg/mL (≈ 15.5 µM); MIC [12]: > 128 µg/mL; MIC [13]: > 128 µg/mL
4 | C[C@]1(Cn2ccnn2)[C@H](C(=O)[O-])N2C(=O)C[C@H]2S1(=O)=O.[Na+] [TAZOBACTAM SODIUM] | > 200 | 1 | 1 | > 200 | 0.5 | Activity (Pseudomonas aeruginosa [14]): Resistant; MIC [15]: > 128 µg/mL; MIC [16]: > 128 µg/mL; Activity (Pseudomonas aeruginosa [17]): Resistant; MIC [18]: > 128 µg/mL; MIC [19]: > 128 µg/mL
5 | O=C(O)c1cccc(C(=O)O)n1 [DIPICOLINIC ACID] | 7.8 |  |  | 21.8 |  | 
6 | CC1(C)S[C@@H]2[C@@H](CS)C(=O)N2[C@H]1C(=O)O | 10.9 | 4 | > 128 | 1.7 | 2 (≈ 8.09 µM) | Activity (Pseudomonas aeruginosa [5]): Resistant; Activity (Pseudomonas aeruginosa [6]): Resistant; Activity (Pseudomonas aeruginosa [7]): Resistant; Activity (Escherichia coli): Susceptible
7 | CC1(C)[C@H](C(=O)O)N2C(=O)[C@@H](CO)[C@H]2S1(=O)=O | 72.3 | 1 | 1 | > 200 | 0.125 (≈ 0.475 µM) | 
